The record followed here is ChEMBL document CHEMBL2396597, “Synthesis and evaluation of novel orally active p53-MDM2 interaction inhibitors” (Bioorg Med Chem, 2013).

Data set [1] in a line: Metabolic stability in mouse liver microsomes assessed as compound remaining at 1 uM after 30 mins by LC-MS/MS analysis. The data set is classed as ADME, Microsome. The following applies: read-out: Stability. In outline:
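Compound at 1 μM final was incubated with mouse hepatic microsomes (0.5 mg/mL protein) in sodium phosphate buffer pH 7.4 at 37°C. Reaction was started with an NADPH-generating system and stopped with MeOH after 30 min. Samples were centrifuged, and loss of parent was measured by LC-MS/MS as % remaining.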

Data set [2] can be described thus: Drug uptake in tumor of NOD/SCID mouse xenografted with human MV4-11 cells at 100 mg/kg, po measured at 2 hrs by LC-MS/MS analysis. In kind it is ADME, organism-based, Neoplasm. On the set-up: dose 100 mg/kg, route oral. The note with it: read-out: Drug uptake. The essentials:
(§1)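 Tumor-bearing mice were given 100 mg/kg orally, suspended in Japanese Pharmacopoeia First Fluid (pH 1.2). Tumors were collected at 1, 2, 4, 6 and 24 h after dosing and homogenized. Tumor drug concentration was quantified by LC/MS/MS on an ODS column.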
In general terms: A xenograft is tissue or cells of one species grown in another, often human tumour cells in immunodeficient mice.

Data set [3] can be described thus: Plasma concentration in NOD/SCID mouse at 100 mg/kg, po measured at 24 hrs. The data set is classed as ADME, organism-based. On the set-up: dose 100 mg/kg, route oral.
Data set [4] in a line: Plasma concentration in NOD/SCID mouse at 100 mg/kg, po measured at 4 hrs. The arrangement: dose 100 mg/kg, route oral. The data set is classed as ADME, organism-based.
Data set [5] is described as follows: Drug uptake in tumor of NOD/SCID mouse xenografted with human MV4-11 cells at 100 mg/kg, po measured at 4 hrs by LC-MS/MS analysis. The data set is classed as ADME, organism-based, Neoplasm. The arrangement: dose 100 mg/kg, route oral. The following applies: read-out: Drug uptake. In outline: as §1
The nature of data set [6]: Plasma concentration in NOD/SCID mouse at 100 mg/kg, po measured at 2 hrs. The data set is classed as ADME, organism-based. On the set-up: dose 100 mg/kg, route oral.
Data set [7] is described as follows: AUC in NOD/SCID mouse at 100 mg/kg, po. In kind it is ADME, organism-based. On the set-up: dose 100 mg/kg, route oral. The following applies: plasma.
A short description of data set [8]: Drug uptake in tumor of NOD/SCID mouse xenografted with human MV4-11 cells at 100 mg/kg, po measured at 1 hr by LC-MS/MS analysis. In kind it is ADME, organism-based, Neoplasm. On the set-up: dose 100 mg/kg, route oral. The following applies: read-out: Drug uptake. In outline:
as §1

The nature of data set [9]: Plasma concentration in NOD/SCID mouse at 100 mg/kg, po measured at 6 hrs. On the set-up: dose 100 mg/kg, route oral. In kind it is ADME, organism-based.
Data set [10] can be described thus: Plasma concentration in NOD/SCID mouse at 100 mg/kg, po measured at 1 hr. The data set is classed as ADME, organism-based. The arrangement: dose 100 mg/kg, route oral.
Data set [11] is described as follows: Drug uptake in tumor of NOD/SCID mouse xenografted with human MV4-11 cells at 100 mg/kg, po measured at 6 hrs by LC-MS/MS analysis. In kind it is ADME, organism-based, Neoplasm. The arrangement: dose 100 mg/kg, route oral. The note with it: read-out: Drug uptake. In outline: as §1
Data set [12] can be described thus: Drug uptake in tumor of NOD/SCID mouse xenografted with human MV4-11 cells at 100 mg/kg, po measured at 24 hrs by LC-MS/MS analysis. The data set is classed as ADME, organism-based, Neoplasm. On the set-up: dose 100 mg/kg, route oral. The following applies: read-out: Drug uptake. The essentials:
as §1

Consider `CC(C)C1=C(C(=O)N2CCC[C@H]2C(=O)N(C)C)SC2=N[C@@](C)(c3ccc(Cl)cc3)[C@@H](c3ccc(Cl)cc3)N21`, for which the remaining at 0.5 h, 1 µM in data set [1] turned out to be 9%.

Regarding `CC(=O)N1CCN(C(=O)[C@@H]2CC[C@@H](C)N2C(=O)C2=C(C(C)C)N3C(=N[C@@](C)(c4ccc(Cl)cc4)[C@H]3c3ccc(Cl)cc3)S2)C[C@H]1C`, the remaining at 0.5 h, 1 µM in [1] stood at 55%.

As to `CC(=O)N1CCN(C(=O)[C@@H]2CC[C@@H](C)N2C(=O)C2=C(C(C)C)N3C(=N[C@@](C)(c4ccc(Cl)cc4)[C@H]3c3ccc(Cl)cc3)S2)C[C@@H]1C`, the remaining at 0.5 h, 1 µM in data set [1] turned out to be 65%.

For the compound `CC(C)C1=C(C(=O)N2[C@H](C)CC[C@H]2C(=O)N2CCN(C)C(C)(C)C2)SC2=N[C@@](C)(c3ccc(Cl)cc3)[C@@H](c3ccc(Cl)cc3)N21`, the remaining at 0.5 h, 1 µM in data set [1] was determined as 84%.

For the compound `CC[C@@H]1CC[C@@H](C(=O)N2CCN(C)[C@H](C)C2)N1C(=O)C1=C(C(C)C)N2C(=N[C@@](C)(c3ccc(Cl)cc3)[C@H]2c2ccc(Cl)cc2)S1`, the remaining at 0.5 h, 1 µM in data set [1] came to 76%.

With `CC[C@@H]1CC[C@@H](C(=O)N2CCN(C)[C@@H](C)C2)N1C(=O)C1=C(C(C)C)N2C(=N[C@@](C)(c3ccc(Cl)cc3)[C@H]2c2ccc(Cl)cc2)S1`, the remaining at 0.5 h, 1 µM in [1] was 69%.

On to `CC[C@@H]1CC[C@@H](C(=O)N2CCN(C(C)=O)[C@H](C)C2)N1C(=O)C1=C(C(C)C)N2C(=N[C@@](C)(c3ccc(Cl)cc3)[C@H]2c2ccc(Cl)cc2)S1`, for which, in [1], the remaining at 0.5 h, 1 µM is 59%. Moreover, the results for the concentration at 2 h in data set [2] and in [6] were 32700 ng/mL and 68400 ng/mL, respectively. The compound further came in with a concentration at 24 h in data set [3] of 100 ng/mL. Besides, the concentration at 4 h in [4] was 46400 ng/mL; in [5], 31200 ng/mL. The AUC (commonly the area under the concentration-time curve, a measure of exposure) in data set [7] was found to be 737 µg·h/mL. The concentration at 1 h in data set [8] was found to be 31500 ng/mL; in data set [10], 59600 ng/mL. The results for the concentration at 6 h in data set [9] and in data set [11] were 48200 ng/mL and 25200 ng/mL, respectively.

On to `CC[C@@H]1CC[C@@H](C(=O)N2CCN(C(C)=O)[C@@H](C)C2)N1C(=O)C1=C(C(C)C)N2C(=N[C@@](C)(c3ccc(Cl)cc3)[C@H]2c2ccc(Cl)cc2)S1`, for which the remaining at 0.5 h, 1 µM in [1] came to 54%.

As to `CC[C@@H]1CC[C@@H](C(=O)N2CCN(C(C)=O)CC2)N1C(=O)C1=C(C(C)C)N2C(=N[C@@](C)(c3ccc(Cl)cc3)[C@H]2c2ccc(Cl)cc2)S1`, the remaining at 0.5 h, 1 µM in data set [1] was 38%.

On to `CC[C@@H]1CC[C@@H](C(=O)N2CCOCC2)N1C(=O)C1=C(C(C)C)N2C(=N[C@@](C)(c3ccc(Cl)cc3)[C@H]2c2ccc(Cl)cc2)S1`, for which, in data set [1], the remaining at 0.5 h, 1 µM worked out at 6%.

As to `CC(C)C1=C(C(=O)N2[C@H](C)CC[C@H]2C(=O)N2CCN(C)[C@H](C)C2)SC2=N[C@@](C)(c3ccc(Cl)cc3)[C@@H](c3ccc(Cl)cc3)N21`, the remaining at 0.5 h, 1 µM in data set [1] was 74%. The concentration at 2 h in data set [2] was 23300 ng/mL; in data set [6], 7800 ng/mL. For the same compound, the concentration at 24 h was 300 ng/mL in [3] and 4300 ng/mL in [12]. Besides, the results for the concentration at 4 h in [4] and in [5] were 7500 ng/mL and 27900 ng/mL, respectively. In data set [7], the AUC worked out at 93.1 µg·h/mL. For the same compound, the concentration at 1 h in data set [8] came out at 18900 ng/mL; in data set [10], 6900 ng/mL. Besides, the concentration at 6 h in data set [9] stood at 5700 ng/mL; in data set [11], 27500 ng/mL.

With `CC(C)C1=C(C(=O)N2[C@H](C)CC[C@H]2C(=O)N2CCN(C)[C@@H](C)C2)SC2=N[C@@](C)(c3ccc(Cl)cc3)[C@@H](c3ccc(Cl)cc3)N21`, the remaining at 0.5 h, 1 µM in data set [1] came to 63%.

Take `CC(C)C1=C(C(=O)N2[C@@H](C)CC[C@H]2C(=O)N(C)C)SC2=N[C@@](C)(c3ccc(Cl)cc3)[C@@H](c3ccc(Cl)cc3)N21`: the remaining at 0.5 h, 1 µM in data set [1] turned out to be 39%.

Consider `CC[C@H]1CC[C@@H](C(=O)N(C)C)N1C(=O)C1=C(C(C)C)N2C(=N[C@@](C)(c3ccc(Cl)cc3)[C@H]2c2ccc(Cl)cc2)S1`, for which the remaining at 0.5 h, 1 µM in [1] is 47%.

For the compound `CC(C)C1=C(C(=O)N2[C@H](C)CC[C@H]2C(=O)N(C)C)SC2=N[C@@](C)(c3ccc(Cl)cc3)[C@@H](c3ccc(Cl)cc3)N21`, the remaining at 0.5 h, 1 µM in [1] was determined as 53%.

Regarding `CC[C@@H]1CC[C@@H](C(=O)N(C)C)N1C(=O)C1=C(C(C)C)N2C(=N[C@@](C)(c3ccc(Cl)cc3)[C@H]2c2ccc(Cl)cc2)S1`, the remaining at 0.5 h, 1 µM in data set [1] is 70%.

Turning to `CC(C)C1=C(C(=O)N2[C@H](C)CC[C@H]2C(=O)N2CCN(C)CC2)SC2=N[C@@](C)(c3ccc(Cl)cc3)[C@@H](c3ccc(Cl)cc3)N21`, the remaining at 0.5 h, 1 µM in data set [1] stood at 25%.

On to `CC(=O)N1CCN(C(=O)[C@@H]2CC[C@@H](C)N2C(=O)C2=C(C(C)C)N3C(=N[C@@](C)(c4ccc(Cl)cc4)[C@H]3c3ccc(Cl)cc3)S2)CC1`, for which, in data set [1], the remaining at 0.5 h, 1 µM is 13%.

As for `CC[C@@H]1CC[C@@H](C(=O)N2CCN(C)CC2)N1C(=O)C1=C(C(C)C)N2C(=N[C@@](C)(c3ccc(Cl)cc3)[C@H]2c2ccc(Cl)cc2)S1`, the remaining at 0.5 h, 1 µM in data set [1] turned out to be 50%.
